We go through 24 compounds from ChEMBL document CHEMBL1134619, “Arylcyclopropanecarboxyl guanidines as novel, potent, and selective inhibitors of the sodium hydrogen exchanger isoform-1” (J Med Chem, 2001).

The structures appear in SMILES notation.

The target of data set [1] is Sodium/hydrogen exchanger 1 (Homo sapiens, UniProt P19634). The experiment in a line: Screened in AP1 cells expressing human NHE-1 for sodium hydrogen exchange activity. In kind it is functional, cell-based. In a few lines: (§1)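 AP1 cell monolayers expressing the given human NHE isoform, loaded with BCECF-AM (5 µM final, 30 min, room temperature) in NaCl-HEPES pH 7.3. Acid load by NH4Cl-HEPES for 9 min, then washes in Na+-free choline buffer. Drug preincubation 7.5 min, then NaCl added (135 mM final). Fluorescence 485/444 nm excitation ratio (538 nm emission) read after 5 min, minus no-NaCl activity. IC50 from 8-point dose-response curve, mean ± SEM of several experiments.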

The nature of data set [2]: Oral bioavailability in rat. In kind it is ADME, organism-based. The conditions noted are these: in vivo. The procedure, abridged: (§2)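 Rats (n = 3) given a single 10 µmol/kg dose either intra-arterially or orally. Plasma samples analysed by LC/MS/MS. PK parameters are means ± SEM of the three animals.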
Data set [3] in a line: Half life period in rats was determined. The format is ADME, organism-based. The conditions noted are these: rat, in vivo. The procedure, abridged:
as §2

A short description of data set [4]: Plasma clearance in rats was determined. The format is ADME, organism-based. The conditions noted are these: rat. In a few lines:
as §2

A short description of data set [5]: Volume distribution at steady state in rats was determined. In kind it is ADME, organism-based. The conditions noted are these: rat, in vivo; read-out: VSS. The procedure, abridged:
as §2

Data set [6] concerns the target T1, Sodium/hydrogen exchanger 3 (Homo sapiens, UniProt P48764).
T1 sequence (P48764 whole entry): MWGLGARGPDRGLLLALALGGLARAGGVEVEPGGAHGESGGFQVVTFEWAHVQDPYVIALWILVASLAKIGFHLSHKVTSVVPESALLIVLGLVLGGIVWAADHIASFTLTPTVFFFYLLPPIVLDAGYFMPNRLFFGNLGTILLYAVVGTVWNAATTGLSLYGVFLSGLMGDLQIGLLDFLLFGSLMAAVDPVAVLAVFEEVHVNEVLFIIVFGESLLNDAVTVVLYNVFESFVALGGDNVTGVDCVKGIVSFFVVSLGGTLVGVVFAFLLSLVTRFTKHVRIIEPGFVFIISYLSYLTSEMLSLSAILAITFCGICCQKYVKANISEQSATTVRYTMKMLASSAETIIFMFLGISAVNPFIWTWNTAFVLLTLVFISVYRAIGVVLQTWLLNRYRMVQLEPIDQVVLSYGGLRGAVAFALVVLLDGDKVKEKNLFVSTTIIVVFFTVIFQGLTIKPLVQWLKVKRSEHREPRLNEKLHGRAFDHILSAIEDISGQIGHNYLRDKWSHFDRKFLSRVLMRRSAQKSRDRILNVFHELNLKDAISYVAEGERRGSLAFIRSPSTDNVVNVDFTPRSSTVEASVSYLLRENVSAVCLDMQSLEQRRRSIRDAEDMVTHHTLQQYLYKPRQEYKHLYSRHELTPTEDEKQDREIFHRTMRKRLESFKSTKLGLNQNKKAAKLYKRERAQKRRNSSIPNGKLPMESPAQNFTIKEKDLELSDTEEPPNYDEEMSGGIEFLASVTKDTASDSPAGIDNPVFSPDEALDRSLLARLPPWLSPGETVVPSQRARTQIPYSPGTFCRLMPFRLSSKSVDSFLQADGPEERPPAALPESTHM
The experiment in a line: Compound is screened in AP1 cells expressing human NHE-3 for sodium hydrogen exchange activity. In kind it is functional, cell-based. In a few lines: as §1

In data set [7] the target is T2, Sodium/hydrogen exchanger 5 (Homo sapiens, UniProt Q14940).
T2 sequence (Q14940 whole entry): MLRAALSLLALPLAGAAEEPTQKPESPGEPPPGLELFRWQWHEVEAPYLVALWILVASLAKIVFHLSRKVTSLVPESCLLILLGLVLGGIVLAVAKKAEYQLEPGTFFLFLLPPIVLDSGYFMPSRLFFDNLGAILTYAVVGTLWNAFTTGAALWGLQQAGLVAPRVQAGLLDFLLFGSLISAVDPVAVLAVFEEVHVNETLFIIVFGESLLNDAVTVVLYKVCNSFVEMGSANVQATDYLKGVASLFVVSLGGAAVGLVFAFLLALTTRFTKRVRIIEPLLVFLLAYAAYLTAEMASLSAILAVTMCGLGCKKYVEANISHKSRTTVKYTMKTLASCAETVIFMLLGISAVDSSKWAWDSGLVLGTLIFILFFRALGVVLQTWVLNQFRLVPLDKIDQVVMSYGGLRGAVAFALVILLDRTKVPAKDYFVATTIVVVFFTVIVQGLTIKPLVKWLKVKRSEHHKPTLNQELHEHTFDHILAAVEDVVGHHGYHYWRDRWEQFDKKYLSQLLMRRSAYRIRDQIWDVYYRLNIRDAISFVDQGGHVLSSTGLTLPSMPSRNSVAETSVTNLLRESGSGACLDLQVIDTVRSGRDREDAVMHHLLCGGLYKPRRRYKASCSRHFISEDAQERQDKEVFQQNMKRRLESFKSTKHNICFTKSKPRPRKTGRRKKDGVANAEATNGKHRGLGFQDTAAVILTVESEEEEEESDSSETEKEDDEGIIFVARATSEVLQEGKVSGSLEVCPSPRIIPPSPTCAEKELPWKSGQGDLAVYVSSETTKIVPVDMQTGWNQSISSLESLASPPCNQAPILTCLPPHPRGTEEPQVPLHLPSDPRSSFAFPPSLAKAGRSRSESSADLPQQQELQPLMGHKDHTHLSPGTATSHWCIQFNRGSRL
The experiment in a line: Compound is screened in AP1 cells expressing human NHE-5 for sodium hydrogen exchange activity. In kind it is functional, cell-based. The procedure, abridged:
as §1

Data set [8] has as its target T3, Sodium/hydrogen exchanger 2 (Homo sapiens, UniProt Q9UBY0).
T3 sequence (Q9UBY0 whole entry): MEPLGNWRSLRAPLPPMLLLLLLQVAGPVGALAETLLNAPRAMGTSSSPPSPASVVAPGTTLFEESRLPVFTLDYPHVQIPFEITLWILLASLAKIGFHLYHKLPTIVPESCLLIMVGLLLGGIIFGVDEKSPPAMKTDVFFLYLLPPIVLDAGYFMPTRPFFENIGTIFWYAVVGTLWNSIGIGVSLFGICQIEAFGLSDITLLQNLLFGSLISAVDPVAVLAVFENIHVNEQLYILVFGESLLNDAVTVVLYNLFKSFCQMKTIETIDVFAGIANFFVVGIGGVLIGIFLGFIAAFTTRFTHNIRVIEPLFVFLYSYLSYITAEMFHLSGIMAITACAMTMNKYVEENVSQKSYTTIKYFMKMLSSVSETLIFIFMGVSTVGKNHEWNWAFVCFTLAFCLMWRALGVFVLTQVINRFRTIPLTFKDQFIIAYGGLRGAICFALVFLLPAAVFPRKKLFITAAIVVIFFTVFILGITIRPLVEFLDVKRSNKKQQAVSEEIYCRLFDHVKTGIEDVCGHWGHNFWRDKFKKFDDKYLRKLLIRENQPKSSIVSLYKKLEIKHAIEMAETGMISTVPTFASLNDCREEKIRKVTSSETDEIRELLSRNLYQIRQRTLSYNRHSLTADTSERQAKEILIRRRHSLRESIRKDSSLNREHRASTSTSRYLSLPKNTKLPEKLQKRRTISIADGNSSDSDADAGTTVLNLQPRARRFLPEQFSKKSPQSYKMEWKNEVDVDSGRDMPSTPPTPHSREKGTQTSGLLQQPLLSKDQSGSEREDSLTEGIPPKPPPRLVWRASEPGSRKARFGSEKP
The experiment in a line: Compound is screened in AP1 cells expressing human NHE-2 for sodium hydrogen exchange activity. The format is functional, cell-based. The procedure, abridged: as §1

Sequence of Sodium/hydrogen exchanger 1 (P19634 whole entry, canonical isoform): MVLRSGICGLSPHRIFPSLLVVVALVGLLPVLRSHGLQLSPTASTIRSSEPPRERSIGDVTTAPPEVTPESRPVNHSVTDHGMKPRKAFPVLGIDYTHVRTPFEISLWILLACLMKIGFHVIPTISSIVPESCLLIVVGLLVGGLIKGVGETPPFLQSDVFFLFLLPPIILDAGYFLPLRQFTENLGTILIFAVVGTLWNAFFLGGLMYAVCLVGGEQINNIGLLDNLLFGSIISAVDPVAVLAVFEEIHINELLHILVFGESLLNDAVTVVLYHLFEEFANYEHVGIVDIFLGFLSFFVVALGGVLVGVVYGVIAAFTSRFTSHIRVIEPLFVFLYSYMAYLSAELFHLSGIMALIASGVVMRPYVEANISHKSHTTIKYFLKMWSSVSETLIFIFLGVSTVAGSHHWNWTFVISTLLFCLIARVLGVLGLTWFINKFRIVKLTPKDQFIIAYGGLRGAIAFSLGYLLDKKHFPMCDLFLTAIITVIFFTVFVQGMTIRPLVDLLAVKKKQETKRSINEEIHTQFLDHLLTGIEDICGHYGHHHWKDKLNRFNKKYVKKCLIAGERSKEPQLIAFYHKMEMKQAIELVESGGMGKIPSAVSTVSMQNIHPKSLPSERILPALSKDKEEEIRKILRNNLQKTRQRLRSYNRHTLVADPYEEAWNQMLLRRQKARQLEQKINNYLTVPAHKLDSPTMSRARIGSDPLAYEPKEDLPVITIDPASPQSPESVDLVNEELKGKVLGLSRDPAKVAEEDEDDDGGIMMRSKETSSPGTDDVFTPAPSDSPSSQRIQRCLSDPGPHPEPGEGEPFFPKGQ

In data set [1], `Cc1cc([C@@H]2[C@@H](C(=O)N=C(N)N)C2(C)C)ccc1F` gave a half-maximal inhibitory concentration (IC50) of 0.032 µM.
As to `N=C(N)NC(=O)[C@H]1C[C@@H]1c1cccc([N+](=O)[O-])c1`, in data set [1], 1.6 µM corresponded to half-maximal inhibition (IC50).
On to `N=C(N)NC(=O)[C@H]1C[C@@H]1c1cc(Cl)ccc1Cl`, for which the bioavailability in data set [2] was 13%. The half-life in data set [3] is 3.4 h. In data set [4], the clearance turned out to be 8.58 L/h/kg. Further, in data set [1], the IC50 is 0.04 µM. In data set [5], the Vd is 21 L/kg.
`CC(C)c1cc([C@@H]2[C@@H](C(=O)N=C(N)N)C2(C)C)ccc1F` displayed an IC50 in data set [1] of 0.017 µM.
`N=C(N)NC(=O)[C@H]1C[C@@H]1c1ccccc1Cl` showed a half-inhibitory concentration (IC50) in data set [1] of 0.98 µM.
On the same count and under the same terms, as for `CC(C)c1ccc([C@H]2C[C@@H]2C(=O)NC(=N)N)cc1`, the figure is > 30 µM; as for `N=C(N)NC(=O)[C@H]1C[C@@H]1c1ccc(F)c(Br)c1`, 0.09 µM.
On the same count and under the same terms, with `CCc1cc([C@@H]2[C@@H](C(=O)NC(=N)N)C2(C)C)ccc1F` the figure was 0.005 µM; with `N=C(N)NC(=O)[C@H]1C[C@@H]1c1ccccc1`, 3.5 µM; with `N=C(N)NC(=O)[C@H]1C[C@@H]1c1ccc(F)cc1`, 1.6 µM.
With `CC1(C)[C@H](C(=O)N=C(N)N)[C@H]1c1cc(Cl)ccc1Cl`, in data set [2], the bioavailability turned out to be 47%. This compound gave a half-life in data set [3] of 8 h. The clearance in data set [4] worked out at 2.64 L/h/kg. Besides, the midpoint of inhibition in data set [1], the IC50, lay at 0.005 µM. For the same compound, the Vd in data set [5] is 23 L/kg.
The compound `N=C(N)NC(=O)[C@H]1C[C@@H]1c1ccc(Cl)cc1` showed an IC50 in data set [1] of 2.9 µM.
Consider `CC1(C)[C@H](C(=O)N=C(N)N)[C@H]1c1ccccc1`, for which the IC50 in data set [1] stood at 0.069 µM.
Still for that read-out and setting: with `COc1cccc([C@H]2C[C@@H]2C(=O)NC(=N)N)c1` the figure was 0.54 µM.
Take `N=C(N)NC(=O)[C@H]1C[C@@H]1c1cccc2c1CCO2`: the bioavailability in data set [2] was 49%. The half-life in data set [3] was 1.3 h. Further, the clearance in data set [4] turned out to be 7.2 L/h/kg. For the same compound, the IC50 in data set [1] amounted to 0.12 µM. Moreover, the Vd in data set [5] came to 6 L/kg.
As to `CC1(C)[C@H](C(=O)NC(=N)N)[C@H]1c1cccc(Cl)c1`, half-maximal inhibition in data set [1] (IC50) required 0.014 µM.
Same read-out and setting: as for `COc1cccc([C@@H]2[C@@H](C(=O)NC(=N)N)C2(C)C)c1`, the figure is 0.012 µM.
Still for that read-out and setting: as for `N=C(N)NC(=O)[C@H]1C[C@@H]1c1cccc(Cl)c1`, the figure is 0.28 µM.
With `N=C(N)NC(=O)[C@H]1C[C@@H]1c1ccc([N+](=O)[O-])cc1`, the IC50 in data set [1] is > 30 µM.
Take `CC1(C)[C@H](C(=O)N=C(N)N)[C@H]1c1ccc(F)c(Br)c1`: half-maximal inhibition in data set [1] (IC50) was put at 0.003 µM.
On the same count and under the same terms, as for `CC1(C)[C@H](C(=O)NC(=N)N)[C@H]1c1cc(Cl)cc(Cl)c1`, the figure is 0.006 µM.
Take `CC1(C)[C@H](C(=O)N=C(N)N)[C@H]1c1cccc2c1CCO2`: the bioavailability in data set [2] stood at 63%. Also, the half-life in data set [3] is 3 h. This compound gave a clearance in data set [4] of 4.44 L/h/kg. In addition, the IC50 in data set [1] was 0.009 µM; in data set [6], > 30 µM; in data set [7], 3.36 µM; in data set [8], 1.8 µM. For the same compound, the Vd in data set [5] stood at 8.6 L/kg.
`CC(C)c1ccc(C(=O)NC(=N)N)cc1S(C)(=O)=O` [CARIPORIDE]: the IC50 in data set [1] is 3.4 µM; in data set [6], > 30 µM; in data set [7], > 30 µM; in data set [8], 62 µM.
As to `Cc1cc(-n2cccc2)c(S(C)(=O)=O)cc1C(=O)NC(=N)N` [ENIPORIDE], the IC50 in data set [1] was 0.38 µM; in data set [6], > 30 µM; in data set [7], > 30 µM; in data set [8], 17 µM.

As usually defined, the IC50 is the concentration needed to halve the response being measured. Low values mean higher potency, high ones lower potency. As usually defined, the bioavailability is the share of a dose that reaches the circulation, judged against a reference dose that is usually intravenous. Read a high bioavailability as good availability. A word on the half-life: it is how long it takes for the measured level to halve. A higher half-life goes with slow loss. The clearance is the rate of elimination divided by the concentration. A high value points to a high capacity for elimination.
